In ChEMBL document CHEMBL1142879, “Synthesis and biological evaluation of dialkylsubstituted maleic anhydrides as novel inhibitors of Cdc25 dual specificity phosphatases” (Eur J Med Chem, 2007):
pIC50: −log10 of the molar value.

How the values were obtained:
[1] = Inhibition of horse liver alkaline phosphatase; design: species or system Equus caballus
Procedure, shortened: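 Phosphatase activity was read with p-nitrophenyl phosphate as substrate, following a previously described method.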

[2] = target: T1, M-phase inducer phosphatase 3 (Homo sapiens, UniProt P30307); assay: Inhibition of human GST-Cdc25C expressed in Escherichia coli BL21(DE3)
T1 sequence (P30307 whole entry): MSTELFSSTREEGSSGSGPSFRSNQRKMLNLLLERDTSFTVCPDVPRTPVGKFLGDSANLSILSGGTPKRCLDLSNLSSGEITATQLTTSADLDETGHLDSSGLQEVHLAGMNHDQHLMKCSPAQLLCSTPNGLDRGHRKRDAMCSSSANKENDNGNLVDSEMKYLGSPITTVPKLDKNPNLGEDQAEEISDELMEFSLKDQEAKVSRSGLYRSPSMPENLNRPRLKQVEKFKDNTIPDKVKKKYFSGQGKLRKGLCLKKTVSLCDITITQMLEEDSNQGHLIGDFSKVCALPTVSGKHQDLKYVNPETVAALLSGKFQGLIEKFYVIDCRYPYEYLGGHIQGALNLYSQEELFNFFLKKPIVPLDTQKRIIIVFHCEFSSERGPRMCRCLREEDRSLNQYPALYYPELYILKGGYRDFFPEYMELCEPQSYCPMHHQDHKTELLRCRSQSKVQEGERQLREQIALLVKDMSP
Procedure, shortened: (§1)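 GST fusion proteins (full-length Cdc25A and Cdc25C; Cdc25B catalytic domain) were expressed in E. coli grown with ampicillin and induced with IPTG at OD600 0.4–0.6 for 5 h. They were purified on glutathione-agarose. Activity was measured with p-nitrophenyl phosphate as substrate across a range of inhibitor concentrations. IC50 is the mean ± SD of at least two independent experiments, each with four determinations per concentration.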

[3] = target: T2, M-phase inducer phosphatase 1 (Homo sapiens, UniProt P30304); assay: Inhibition of human GST-Cdc25A expressed in Escherichia coli BL21(DE3); procedure, shortened: as §1
T2 sequence (P30304 whole entry): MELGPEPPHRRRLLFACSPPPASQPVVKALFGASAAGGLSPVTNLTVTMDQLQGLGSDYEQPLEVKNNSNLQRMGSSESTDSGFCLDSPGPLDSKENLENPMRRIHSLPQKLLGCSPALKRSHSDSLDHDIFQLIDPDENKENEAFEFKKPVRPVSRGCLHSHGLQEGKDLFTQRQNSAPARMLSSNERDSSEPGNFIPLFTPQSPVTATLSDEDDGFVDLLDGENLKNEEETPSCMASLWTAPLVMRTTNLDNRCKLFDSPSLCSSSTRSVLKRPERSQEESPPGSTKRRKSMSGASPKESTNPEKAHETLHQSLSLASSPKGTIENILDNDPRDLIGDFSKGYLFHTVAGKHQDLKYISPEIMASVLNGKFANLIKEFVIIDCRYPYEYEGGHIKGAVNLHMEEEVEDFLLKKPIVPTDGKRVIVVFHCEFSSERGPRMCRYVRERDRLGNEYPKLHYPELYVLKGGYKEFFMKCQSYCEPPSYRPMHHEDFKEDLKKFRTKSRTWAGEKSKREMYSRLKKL

[4] = target: T3, M-phase inducer phosphatase 2 (Homo sapiens, UniProt P30305); assay: Inhibition of human GST-Cdc25B expressed in Escherichia coli BL21(DE3); procedure, shortened: as §1
T3 sequence (P30305 whole entry): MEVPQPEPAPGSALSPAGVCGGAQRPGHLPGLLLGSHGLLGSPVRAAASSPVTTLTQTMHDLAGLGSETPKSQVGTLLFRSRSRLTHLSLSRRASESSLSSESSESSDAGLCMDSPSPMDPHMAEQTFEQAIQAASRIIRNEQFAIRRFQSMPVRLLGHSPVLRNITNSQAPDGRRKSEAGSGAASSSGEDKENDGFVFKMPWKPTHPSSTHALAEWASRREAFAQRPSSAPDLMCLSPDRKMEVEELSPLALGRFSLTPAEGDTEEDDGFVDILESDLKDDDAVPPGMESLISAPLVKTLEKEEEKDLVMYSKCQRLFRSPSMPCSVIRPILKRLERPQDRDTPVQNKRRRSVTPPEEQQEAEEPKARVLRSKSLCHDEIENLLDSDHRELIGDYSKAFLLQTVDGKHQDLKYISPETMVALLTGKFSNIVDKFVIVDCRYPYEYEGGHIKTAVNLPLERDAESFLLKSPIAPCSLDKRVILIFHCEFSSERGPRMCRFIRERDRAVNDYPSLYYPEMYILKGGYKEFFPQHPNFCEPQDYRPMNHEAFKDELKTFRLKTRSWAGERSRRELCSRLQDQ

Row | Compound | pIC50 [1] | pIC50 [2] | pIC50 [3] | pIC50 [4]
1 | CCCCCCC1=C(CCC(=O)O)C(=O)OC1=O | < 4.00 | < 4.00 | < 4.00 | < 4.00
2 | CCCCCCCCC1=C(CCC(=O)O)C(=O)OC1=O | < 4.00 | < 4.00 | < 4.00 | < 4.00
3 | CCCCCCCCCCC1=C(CCC(=O)O)C(=O)OC1=O | < 4.00 | 4.27 | 4.35 | 4.26
4 | CCCCCCCCCCCCCC1=C(CCC(=O)O)C(=O)OC1=O | < 4.00 | 5.24 | 5.09 | 5.06
5 | CCCCCCCCCCCCCCC1=C(CCC(=O)O)C(=O)OC1=O | < 4.00 | 4.90 | 5.20 | 4.94
6 | CCCCCCCCCCCCCCCCCC1=C(CCC(=O)O)C(=O)OC1=O | < 4.00 |  |  | 
7 | CCCCCCCC/C=C\CCCCCCCC1=C(CCC(=O)O)C(=O)OC1=O | < 4.00 | 5.06 | 5.35 | 5.17
8 | CCCCCCCCCC1=C(CCC(=O)O)C(=O)OC1=O | < 4.00 | < 4.00 | < 4.00 | < 4.00
9 | CCCCCCCCCCCC1=C(CCC(=O)O)C(=O)OC1=O | < 4.00 | < 4.00 | 4.35 | 4.32
10 | CCCCCCCCCCCCCCCC1=C(CCC(=O)O)C(=O)OC1=O | < 4.00 | 5.07 | 5.33 | 5.12
